Results reported in ChEMBL document CHEMBL2406936, “Highly oxygenated meroterpenoids from fruiting bodies of the mushroom Tricholoma terreum” (J Nat Prod, 2013).

Key:
Type in all cases: functional, cell-based
HL-60 = test: Cytotoxicity against human HL60 cells after 48 hrs by MTT assay
How it was run: (§1)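 Cells grown in RPMI1640 or DMEM with 10% FBS at 37 °C under 5% CO2. Adherent lines (A-549, MCF-7, SMMC-7721, SW480) were allowed 12 h to attach before dosing. Suspension HL-60 cells were seeded just before dosing at an initial 1 × 10^5 cells/mL. Compounds in DMSO at 0.0625, 0.32, 1.6, 8 and 40 μmol, in triplicate, for 48 h. MTT read-out. Cisplatin and vinorelbine were the positive controls.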

SW480 = test: Cytotoxicity against human SW480 cells after 48 hrs by MTT assay; how it was run: as §1
SMMC-7721 = test: Cytotoxicity against human SMMC7721 cells after 48 hrs by MTT assay; how it was run: as §1
A549 = test: Cytotoxicity against human A549 cells after 48 hrs by MTT assay; how it was run: as §1
MCF7 = test: Cytotoxicity against human MCF7 cells after 48 hrs by MTT assay; how it was run: as §1

| Structure (SMILES) | IC50 (HL-60) [µmol] | IC50 (SW480) [µmol] | IC50 (SMMC-7721) [µmol] | IC50 (A549) [µmol] | IC50 (MCF7) [µmol] |
| --- | --- | --- | --- | --- | --- |
| COc1cc(O)c2c(c1O)C[C@]1(C)O[C@@H]1CC[C@@]1(C)O[C@@H]1C2=O | 4 | 14.2 | 11.3 | 4.2 | 16.1 |
| COc1cc(O)c2c(c1O)C/C(C)=C\CC[C@@]1(C)O[C@@H]1C2=O | 5.6 | > 40 | 24.7 | 16.4 | 24.6 |
| COc1cc(O)c2c(c1O)C/C(C)=C\[C@@H](O)C[C@@]1(C)O[C@@H]1C2=O | 17.8 | 21.1 | 14.9 | 6.5 | 21 |
